We go through 13 compounds from BindingDB's records for doi:10.1016/j.bmc.2013.02.060 (National Institute On Drug Abuse and The National Institute …, 2013).

Delta-type opioid receptor, sequence (P41143 whole entry): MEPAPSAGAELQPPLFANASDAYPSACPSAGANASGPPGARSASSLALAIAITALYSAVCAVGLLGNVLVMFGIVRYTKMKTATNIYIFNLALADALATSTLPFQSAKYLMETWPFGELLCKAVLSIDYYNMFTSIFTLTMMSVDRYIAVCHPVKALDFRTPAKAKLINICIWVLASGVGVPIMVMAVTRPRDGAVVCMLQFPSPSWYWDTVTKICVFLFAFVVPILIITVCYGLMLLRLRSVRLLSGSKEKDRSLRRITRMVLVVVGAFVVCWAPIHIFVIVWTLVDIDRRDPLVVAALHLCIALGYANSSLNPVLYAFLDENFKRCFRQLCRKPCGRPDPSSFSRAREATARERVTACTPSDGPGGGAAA

The test concerns the target Delta-type opioid receptor (Homo sapiens, UniProt P41143). Kind of test: Displacement of [3H]DADLE from human recombinant delta opioid receptor expressed in CHO cell membranes after 2 hrs by liquid scintillation counting analysis. The gist of the method: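 Human DOR stably expressed in CHO cells; washed membranes (~30 µg protein/tube) incubated with ~2 nM [3H]DADLE and 10 drug concentrations in 50 mM Tris-HCl pH 7.4 with protease inhibitors, 2 h at 25 °C. Levallorphan defined nonspecific binding.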
Background: Displacement assays read how much labelled ligand stays bound in the presence of the test substance.
The term Ki denotes a dissociation constant, usually derived from enzyme kinetics or from competition with a known ligand. For `Oc1ccc2c(c1)[C@]1(CCc3ccccc3)CCN(CCc3ccc(C(F)(F)F)cc3)C[C@@H]1O2`, the Ki is 0.026 µM.
Next, `Oc1ccc2c(c1)[C@]1(CCc3ccccc3)CCN(CCc3cccc(C(F)(F)F)c3)C[C@@H]1O2`: 0.063 µM; `Oc1ccc2c(c1)[C@]1(CCc3ccccc3)CCN(CC3CC3)C[C@@H]1O2`: 0.024 µM.
`Oc1ccc2c(c1)[C@]1(CCc3ccccc3)CCN(CCCc3ccccc3)C[C@@H]1O2`: the Ki came to 0.111 µM.
To `CN1CC[C@@]2(CCc3ccccc3F)c3cc(O)ccc3O[C@H]2C1` belongs 0.052 µM; to `Oc1ccc2c(c1)[C@]1(CCc3ccccc3)CCN(CCc3ccc(F)cc3)C[C@@H]1O2`, 0.034 µM.
To `CN1CC[C@@]2(C)c3cc(O)ccc3O[C@H]2C1` belongs over 10 µM.
For the compound `Oc1ccc2c(c1)[C@]1(CCc3ccccc3)CCN(CCc3ccccc3)C[C@@H]1O2`, the Ki came to 0.039 µM.
As to `CN1CC[C@@]2(CCCCCc3ccccc3)c3cc(O)ccc3O[C@H]2C1`, the Ki is 0.075 µM.
Next, `CCCC[C@@]12CCN(C)C[C@@H]1Oc1ccc(O)cc12`: 0.207 µM; `Oc1ccc2c(c1)[C@]1(CCc3ccccc3)CCN(CCc3ccccc3F)C[C@@H]1O2`: 0.026 µM; `Oc1ccc2c(c1)[C@]1(CCc3ccccc3)CCN(CCc3ccccc3C(F)(F)F)C[C@@H]1O2`: 0.136 µM.
In the case of `CN1CC[C@@]2(CCc3ccc(F)cc3)c3cc(O)ccc3O[C@H]2C1`, the Ki was 0.128 µM.
